In ChEMBL document CHEMBL1148136, “Induction of quinone reductase by withanolides” (J Nat Prod, 2002):

Experiments:
[1] = Growth inhibition of mouse Hepa-1c1c7 cells by crystal violet staining; format: cell-based; conditions: for IC50: Mus musculus, Hepa-1c1c7; for Activity: mouse, hepa-1c1c7
Outline: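 Hepa 1c1c7 cells seeded at 4000 cells/mL and grown 24 h at 37 °C, then medium changed. Compounds added in 10% DMSO, serially diluted over 0.15-20 µg/mL, and exposed 48 h. Viability read by crystal violet staining at 595 nm. IC50 taken as the half-maximal inhibitory concentration of cell viability.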

[2] = Chemoprevention index, ratio of IC50 for mouse Hepa-1c1c7 cells to drug level required to double specific quinone reductase activity in mouse Hepa-1c1c7 cells; format: functional
Outline: (§1)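 Hepa 1c1c7 cells seeded at 4000 cells/mL, grown 24 h at 37 °C under CO2, then medium changed. Compounds added in 10% DMSO, serially diluted over 0.15-20 µg/mL, and incubated a further 48 h. QR measured as NADPH-dependent, menadiol-mediated MTT reduction to formazan. Protein by crystal violet at 595 nm in duplicate plates. Specific activity expressed relative to solvent control. CD = concentration giving 2-fold activity, CQ = 4-fold. CI = IC50/CD or IC50/CQ.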

[3] = Chemoprevention index, ratio of IC50 for mouse Hepa-1c1c7 cells to drug level required to induce 4-fold increase in quinone reductase activity in mouse Hepa-1c1c7 cells; format: functional; outline: as §1

Row | Structure (SMILES) | IC50 [1] | Ratio [2] | Ratio [3] | Activity [1]
1 | CC(=O)O[C@H]1C=CC(=O)[C@]2(C)[C@H]3CC[C@]45C(O)O[C@@](C)([C@H]6C[C@H](C)[C@@H](C)C(=O)O6)[C@H]4CC[C@H]5[C@@H]3C[C@H]3O[C@]132 (stereo partly specified) | 0.39 µM | >1.4 | >1.4 | 
2 | CC(=O)O[C@H]1C=CC(=O)[C@@]2(C)C1=C[C@H](OC(C)=O)[C@@H]1[C@@H]2CC[C@]2(C)[C@@H]([C@@](C)(O)[C@H]3CC(C)=C(C)C(=O)O3)CC[C@@H]12 | 0.81 µM | >3 |  | 
3 | CC(=O)O[C@@H]1[C@H]2[C@@H]3CC[C@H]([C@@](C)(O)[C@H]4CC(C)=C(C)C(=O)O4)[C@@]3(C)CC[C@@H]2[C@@]2(C)C(=O)C=C[C@H](OC(C)=O)[C@]23O[C@H]13 | 0.33 µM | 1.3 |  | 
4 | CC(=O)O[C@H]1C=CC(=O)[C@]2(C)[C@H]3CC[C@]45C(=O)O[C@@](C)([C@H]6C[C@H](C)[C@@H](C)C(=O)O6)[C@H]4CC[C@H]5[C@@H]3C[C@H]3O[C@]132 | 0.42 µM | >1.5 | >1.5 | 
5 | CC1=C(C)C(=O)O[C@@H]([C@](C)(O)[C@H]2CC[C@H]3[C@@H]4[C@@H](O)C=C5[C@@H](O)C=CC(=O)[C@]5(C)[C@H]4CC[C@]23C)C1 | 1.66 µM | 3.5 | 0.62 | 
6 | CC(=O)C1=CC[C@H]2[C@@H]3[C@@H]4O[C@@H]4[C@@]4(O)CC=CC(=O)[C@]4(C)[C@H]3CC[C@]12C | > 58.4 µM | >1.7 |  | 
7 | CC1=C(C)C(=O)O[C@@H]([C@@H](C)[C@H]2[C@@H](O)C[C@H]3[C@@H]4C[C@H]5O[C@]56[C@@H](O)C=CC(=O)[C@]6(C)[C@H]4CC[C@]23C)C1 | 0.66 µM | >2.1 | 1.3 | 
8 | CC1=C(C)C(=O)O[C@@H]([C@](C)(O)[C@H]2CC[C@H]3[C@@H]4C[C@H]5O[C@]56[C@@H](O)C=CC(=O)[C@]6(C)[C@H]4CC[C@]23CO)C1 | 1.93 µM | 7.2 | 3.5 | 
9 | CC1=C(C)C(=O)O[C@@H]([C@](C)(O)[C@H]2CC[C@H]3[C@@H]4[C@@H](O)[C@H]5O[C@]56[C@@H](O)C=CC(=O)[C@]6(C)[C@H]4CC[C@]23C)C1 | 1.27 µM | 2.5 |  | 
10 | CC(=O)O[C@H]1C=CC(=O)[C@]2(C)[C@H]3CC[C@]45C(=O)O[C@@](C)([C@H]6CC(C)=C(C)C(=O)O6)[C@H]4CC[C@H]5[C@@H]3C[C@H]3O[C@]132 | 0.57 µM | >2 | >2 | 
11 | CC(=O)O[C@@H]1O[C@@](C)([C@H]2CC(C)=C(C)C(=O)O2)[C@H]2CC[C@H]3[C@@H]4CC=C5[C@@H](OC(C)=O)C=CC(=O)[C@]5(C)[C@H]4CC[C@]123 | 5.1 µM |  |  | 
12 | C[C@H]1C[C@H]([C@](C)(O)[C@H]2CC[C@H]3[C@@H]4C[C@H]5O[C@]56[C@@H](O)C=CC(=O)[C@]6(C)[C@H]4CC[C@]23C)OC(=O)[C@@H]1C | 5.5 µM | 7.8 | 1.4 | 
13 | CC1=C(C)C(=O)O[C@@H](/C(C)=C2\[C@@H](O)C[C@H]3[C@@H]4[C@@H]5O[C@@H]5[C@@]5(O)CC=CC(=O)[C@]5(C)[C@H]4CC[C@]23C)C1 [EXODECONOLIDE A] | > 42.7 µM | >2.7 |  | 
14 | CC1=C(C)C(=O)O[C@@H](/C(C)=C2\[C@H](O)C[C@H]3[C@@H]4[C@@H]5O[C@@H]5[C@@]5(O)CC=CC(=O)[C@]5(C)[C@H]4CC[C@]23C)C1 [EXODECONOLIDE B] | > 42.7 µM | >2.6 |  | 
15 | CC1=C(C)[C@]2(OC1=O)C(=O)C(C)=C1CC[C@H]3[C@@H]4C[C@H]5O[C@]56CC=CC(=O)[C@]6(C)[C@H]4C[C@@]2(O)[C@]13C [JABOROSALACTONE 1] | 8.08 µM | 28.9 | 6.3 | 
16 | CC1=C(C)[C@]2(OC1=O)[C@H](O)[C@@H](C)[C@]1(O)CC[C@H]3[C@@H]4C[C@@H](O)[C@@]5(Cl)CC=CC(=O)[C@]5(C)[C@H]4C[C@@]2(O)[C@@]31C [JABOROSALACTONE 10] | > 38 µM | >5.2 |  | 
17 | CO[C@]12CC=CC(=O)[C@]1(C)[C@H]1C[C@@]3(O)[C@@]4(C)[C@@H](CC[C@@]4(O)[C@H](C)[C@@H](O)[C@]34OC(=O)C(C)=C4C)[C@@H]1C[C@H]2O [JABOROSALACTONE 12] | > 39 µM | >4.2 |  | 
18 | CC1=C(CO)C(=O)O[C@@H]([C@@H](C)[C@H]2CC[C@H]3[C@@H]4C[C@H]5O[C@]56CC=CC(=O)[C@]6(C)[C@H]4CC[C@]23C)C1 [JABOROSALACTONE A] | 1.83 µM | 6.3 | 2.7 | 

Row | Structure (SMILES) | IC50 [1] | Ratio [2] | Ratio [3] | Activity [1]
19 | CC1=C(CO)C(=O)O[C@@H]([C@@H](C)[C@H]2CC[C@H]3[C@@H]4C[C@@H](O)[C@@]5(O)CC=CC(=O)[C@]5(C)[C@H]4CC[C@]23C)C1 [JABOROSALACTONE D] | > 42.3 µM | >1.7 |  | 
20 | CC1=C(C)C(=O)O[C@@H]([C@@H](C)[C@@]2(O)CC[C@H]3[C@@H]4C[C@H]5O[C@]56CC=CC(=O)[C@]6(CO)[C@H]4CC[C@@]32C)C1 [JABOROSALACTONE L] |  |  |  | Not Active
21 | CC1=C(C)C(=O)O[C@@H]([C@@H](C)[C@@]2(O)CC[C@H]3[C@@H]4C[C@H]5O[C@]56CCCC(=O)[C@]6(CO)[C@H]4CC[C@@]32C)C1 [JABOROSALACTONE O] | > 42.3 µM | >27.8 |  | 
22 | CC1=C(C)C(=O)O[C@@H]([C@@H]2CO[C@@]3(O)C[C@H]4[C@@H](C[C@@H](O)[C@@]5(O)CC=CC(=O)[C@]45C)[C@@H]4CC[C@]2(O)[C@]43C)C1 [JABOROSALACTONE S] | > 39.8 µM |  |  | 
23 | C[C@@H](c1ccc2c(c1)CC[C@H]1[C@H]2C[C@@H]2O[C@@]23CC=CC(=O)[C@]13C)[C@@H]1C[C@@H]2O[C@@H]2[C@H](O)O1 [SALPICHROLIDE A] | > 42.9 µM | >4 |  | 
24 | C[C@@H](c1cc(O)c2c(c1)CC[C@H]1[C@H]2C[C@@H]2O[C@@]23CC=CC(=O)[C@]13C)[C@@H]1C[C@@H]2O[C@@H]2[C@H](O)O1 [SALPICHROLIDE G] | > 42.9 µM | >3.7 |  | 
25 | C[S+]([O-])CCCCN=C=S (stereo unspecified) [SULFORAPHANE] |  | 23.9 | 1.1 | 
26 | CC1=C(C)C(=O)O[C@@H]([C@@H](C)[C@H]2CC[C@H]3[C@@H]4[C@@H]5O[C@@H]5[C@@]5(O)CC=CC(=O)[C@]5(C)[C@H]4C[C@H](O)[C@]23C)C1 [WITHAFEROXOLIDE] | > 42.5 µM | >2.9 |  | 
27 | CC1=C(C)C(=O)O[C@@H]([C@](C)(O)[C@H]2CC[C@H]3[C@@H]4[C@@H]5O[C@@H]5[C@@]5(O)CC=CC(=O)[C@]5(C)[C@H]4CC[C@]23C)C1 [WITHANOLIDE A] | > 42.5 µM |  |  | 
28 | CC1=C(C)C(=O)O[C@@H]([C@@H](C)[C@@]2(O)CC[C@H]3[C@@H]4[C@@H]5O[C@@H]5[C@@]5(O)CC=CC(=O)[C@]5(C)[C@H]4CC[C@@]32C)C1 [WITHANONE] |  |  |  | Not Active
29 | CC1=C(C)C(=O)O[C@@H]([C@]2(C)OC(O)[C@]34CC[C@H]5[C@@H](C[C@H]6O[C@]67[C@@H](O)C=CC(=O)[C@]57C)[C@@H]3CC[C@H]24)C1 (stereo partly specified) [WITHAPHYSALIN F] | 4.15 µM |  |  | 
30 | CC1=C(C)C(=O)O[C@@H]([C@]2(C)OC(O)[C@]34CC[C@H]5[C@@H](CC=C6[C@@H](O)C=CC(=O)[C@@]65C)[C@@H]3CC[C@H]24)C1 (stereo partly specified) [WITHAPHYSALIN G] | 9.83 µM | 19.3 |  | 
31 | CO[C@@H]1O[C@@](C)([C@H]2CC(C)=C(C)C(=O)O2)[C@H]2CC[C@H]3[C@@H]4CC=C5[C@@H](O)C=CC(=O)[C@]5(C)[C@H]4CC[C@]123 [WITHAPHYSALIN H] | 5.21 µM | 10 |  | 
32 | CO[C@H]1O[C@@](C)([C@H]2CC(C)=C(C)C(=O)O2)[C@H]2CC[C@H]3[C@@H]4CC=C5[C@@H](O)C=CC(=O)[C@]5(C)[C@H]4CC[C@]123 [WITHAPHYSALIN I] | 5.27 µM | 5.1 |  | 
33 | CC1=C(C)C(=O)O[C@@H]([C@]2(C)OC(=O)[C@]34CC[C@H]5[C@@H](CC=C6[C@@H](O)C=CC(=O)[C@@]65C)[C@@H]3CC[C@H]24)C1 [WITHAPHYSALIN J] | 11 µM | 28.1 |  | 
34 | CO[C@@H]1O[C@@](C)([C@H]2CC(C)=C(C)C(=O)O2)[C@H]2CC[C@H]3[C@@H]4CC=C5C(=O)C=CC(=O)[C@]5(C)[C@H]4CC[C@]123 [WITHAPHYSALIN K] | 7.29 µM |  |  | 
35 | CO[C@H]1O[C@@](C)([C@H]2CC(C)=C(C)C(=O)O2)[C@H]2CC[C@H]3[C@@H]4CC=C5C(=O)C=CC(=O)[C@]5(C)[C@H]4CC[C@]123 [WITHAPHYSALIN L] | 0.65 µM |  |  | 
